Experimental data: ChEMBL document CHEMBL4513216, “Probing the Open Global Health Chemical Diversity Library for Multistage-Active Starting Points for Next-Generation Antimalarials” (ACS Infect Dis, 2020)

Test: Toxicity liver stage against HepG2, at 10uM
Format: cell-based
Parameters: test concentration 10 uM, cell line HepG2-A16-CD81EGFP
Settings: human, HepG2-A16-CD81EGFP cells; read-out: INHIBITION
Outline: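 Uninfected HepG2-A16-CD81EGFP cells, 3 × 10^3 per well, 1536-well, plated on prespotted compound at 10 μM final, parasite-free screening media added to match infected plates; puromycin 10 μM positive, DMSO 0.5% negative; run in parallel with 48 h PbLuc assay at 37 °C, 5% CO2; viability by CellTiter-Glo luminescence, normalized to controls.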

SMILES | cytotoxicity at 10 µM
CSCCC(=O)N1C[C@H](Nc2ccnc(C)n2)[C@@H](C(C)C)C1 | -1.13%
COc1ccc(C(C)NCc2cscn2)cc1Cn1cccn1 (stereo not given) | 3.01%
CN1Cc2ccccc2NC(=O)C12CCNC2 (stereo not given) | 6.75%
Cc1cc(C)n(CC2CN(Cc3noc(C4CC4)n3)CCO2)n1 (stereo not given) | 2.79%
CCn1nc(C)c(CN2CCC(c3ccn[nH]3)C2)c1C (stereo not given) | -0.125%
CCN1C(=O)CCC12CCCN(Cc1nccs1)C2 (stereo not given) | -73.5%
CC(C)c1cc(N2CCSCC2)n2nccc2n1 | 4.66%
Cc1ccccc1C(=O)N1CC[C@@H]2CN(c3ncccn3)CCO[C@@H]2C1 | -72.4%
Cc1cc(C)n(CCCNc2ncnc3c2NC(=O)CN3)n1 | 8.71%
Cc1cc(-c2c(C)c(-c3cnn(C)c3)nc(N)c2C#N)oc1C | -93.5%
COc1cc(C(=O)Nc2nc(C)no2)ccc1OC1CCCC1 | -2.12%
N#Cc1cccc(NC(=O)N2CCC3(CCC(=O)N(C4CC4)C3)CC2)c1 | 3.9%
CS(=O)(=O)Cc1ccccc1NCc1cc(Cl)ccc1Cl | 7.67%
Cc1ccc(CCC(=O)N2CCC(Nc3cccnn3)CC2)cc1 | -5.36%
CC(C)(C)c1cc(CN2CCOCC(O)C2)n[nH]1 (stereo not given) | -3.89%
CC(C)c1cc(CN(C)C(=O)CN2CCNC2=O)no1 | -6.1%
O=C(O)c1c(Cl)ncn1-c1cccc2ccccc12 | 1.76%
CN(C)S(=O)(=O)N1CCC(c2n[nH]cc2-c2ccnc(N)c2)C1 (stereo not given) | 8.81%
c1ccc(OCc2nnc3n2CCN(Cc2ccco2)C3)nc1 | 5.5%
CN(Cc1cccc(-n2cccn2)c1)c1cc(N2CCCC2)nc(N)n1 | 51.6%
O=C(CCc1cccs1)N1CCCC1c1noc(C2CC2)n1 (stereo not given) | -4.87%
Cc1nc(N)nc(C)c1CC(=O)N1CCCN(CC2CC2)C(C(C)C)C1 (stereo not given) | -142%

SMILES | cytotoxicity at 10 µM
CCc1nccn1C1CCCN(C(=O)c2ccc3[nH]cnc3c2)C1 (stereo not given) | -7.66%
Cc1noc(C)c1CN1CCc2ncnc(-c3cccnc3)c2CC1 | -97.9%
O=C(NCCN1CCOC1=O)c1ccc2sccc2c1 | 12.9%
CC(C)(CN1CCCC1)CN1CCC(Cn2cc(CCO)nn2)CC1 | 1.87%
CCNC(=O)Cc1ccc(-c2cccc3c2CCNC3)cc1 | 13.6%
COCc1cccc(NC(=O)NCCCN(C)S(C)(=O)=O)c1 | -0.561%
Cn1cc(CN2CCCN(C(=O)c3cn4ccccc4n3)CC2)cn1 | -5.97%
Cc1ccc(CNC(=O)CN2CCN(CC(O)c3ccco3)CC2)cc1 (stereo not given) | 2.71%
CCN(CC)C(=O)CNC(=O)c1cnc(-c2ccccc2)nc1 | 12.7%
CCN(CC(=O)Nc1cc(Cl)ccc1C)C(=O)c1ccc(=O)[nH]n1 | -0.898%
CC1CCCN(C(=O)c2cn(-c3ccc(C(F)(F)F)cn3)nn2)C1 (stereo not given) | -51.3%
Fc1ccc(CN2CCCC3(COCCN(Cc4c[nH]nn4)C3)C2)cc1 (stereo not given) | 4.9%
Cc1noc(C)c1CN(C)CCc1nc(-c2cccc(Cl)c2)no1 | 16.6%
Cc1cc(CNCc2c(C(C)C)nn(C)c2N2CCOCC2)no1 | 16.5%
O=c1c2cnc(N3CCCCC3)nc2ccn1-c1ccccc1 | -10.1%
COCCC(=O)N1C[C@H]2CN(Cc3cccc(C)n3)C(=O)[C@H]2C1 | 4.4%
CCn1cc(CN2CCCN(C(=O)c3ccco3)CC2)cn1 | -11.3%
Cc1ccc(N2CCCC(NCc3ccc(Cl)o3)C2)nn1 (stereo not given) | -6.83%
Cc1ccccc1CNC(=O)CN1CCN(Cc2nccn2C)CC1 | -5.75%
Cc1noc(C)c1CC(=O)NCCN1CCN(S(C)(=O)=O)CC1 | -5.87%
NC(=O)N1CCCN(Cc2cc(F)cc(Br)c2)CC1 | 9.91%
CN(C)C(=O)CCCS(=O)(=O)Cc1cc(Cl)c2c(c1)OCO2 | -4.52%

SMILES | cytotoxicity at 10 µM
CN(Cc1cc(C2CC2)[nH]n1)C(=O)c1ccccc1C1CCNC1 (stereo not given) | 1.89%
O=S1(=O)NC2(CCCN(Cc3ccc(F)cc3)C2)COc2ccccc21 (stereo not given) | 7.63%
O=C(Nc1ccc(OC2CCCC2)cc1)C1CCCN1c1nccs1 (stereo not given) | -10.2%
COc1ccccc1-c1nccnc1C1CCN(C(C)=O)CC1 | -1.69%
CC(C)(CNC(=O)CCCOc1cccc(F)c1)C(N)=O | -6.54%
COC(=O)N1CCC(Oc2ccc(C(=O)NCCN(C)C)cc2Cl)CC1 | -6.34%
CCN(CC)C(=O)c1ccc(CNc2cncc(-n3cccn3)n2)cc1 | 7.18%
Cn1cc(CN2CC[C@H]3OCC[C@@H](C(=O)NC4CCCC4)[C@@H]3C2)cn1 | 0.835%
COc1ccc2c(c1)OC1(CCN(Cc3ccc(F)cc3)CC1)CC2=O | 9.09%
Cc1ccc(OC2(C(=O)O)CCN(C(=O)c3ccsc3)CC2)cn1 | -4.09%
Cc1ccccc1NC(=O)c1cncc(C2CCNCC2)n1 | 1.54%
O=C(NCCN1CCCCCC1=O)c1n[nH]c(=O)c2ccccc12 | -4.38%
Cc1cccc(CNC(=O)Nc2cc(C(F)(F)F)c[nH]c2=O)n1 | 0.488%
COCCc1noc(CNC(=O)C2CC(=O)N(C(C)(C)C)C2)n1 (stereo not given) | 3.77%
O=C(c1ccccc1)N1CCCn2c(CN3CCCCC3)nnc2C1 | -65.5%
Fc1ccc(OCc2noc(CN3CCc4cncnc4C3)n2)cc1 | 2%
O=C(Nc1cccnc1)Nc1ccn(CC(F)F)n1 | -4.63%
Cc1ccc(CN2CCS(=O)(=O)C(C)(C)C2)cc1C | 1.05%
CC1CCc2nn(CCNC(=O)c3ccco3)c(=O)cc2C1 (stereo not given) | 9.15%
CC(Nc1ncnc2sccc12)c1cnn(C)c1 (stereo not given) | -2.63%
Cn1ncc2c(N3CCC(F)(F)CC3)nc(-c3ccncc3)nc21 | 9.74%
COc1cc(NC(=O)N(C)C(C2CC2)C2CC2)ncn1 | -6.69%

SMILES | cytotoxicity at 10 µM
Cc1cc(NC(=O)CCN2CCCC2Cn2cccn2)no1 (stereo not given) | -5.09%
O=C(O)[C@@H]1CN(Cc2cnc(C3CCCCC3)nc2)C[C@H]1C1CC1 | -10%
O=C(NCCNc1cc(-n2cccc2)ncn1)c1cccs1 | -2.56%
COc1cccc(CNC(=O)c2cccnc2SC(C)C)c1 | -1.35%
O=C1Nc2ccccc2C12CCN(Cc1ccccn1)CC2 | -3.45%
CC(C)C(=O)N1CCC2(CC1)COCCN2Cc1ccc(F)cc1 | -60.9%
CC(C)CC(Cc1cccc(Br)c1)C(=O)O (stereo not given) | 13.8%
CC(=O)N(Cc1ncc(C(C)C)o1)C1CCN(CCn2cccn2)C1 (stereo not given) | -4.89%
COCCN1CC[C@H]2OCC[C@@H](C(=O)Nc3cccnc3)[C@@H]2C1 | 4.81%
CC(=O)N1CC(c2ncn(C(C)C)n2)c2cc(C(=O)NC3CC3)ccc21 (stereo not given) | 4.11%
O=C(N1CC(c2cccnc2)C1)C1(c2ccc(F)cc2)CCOCC1 | -14.5%
O=C1CCC2(CCN(Cc3nccs3)CC2)CN1CCCO | -7.56%
Cc1noc(C)c1CN1CCC(c2nc3cc(Cl)ccc3o2)CC1 | -4.22%
Cc1nc2sccn2c1CNc1cc(C(=O)O)ccc1F | 4.59%
O=C(c1cn(-c2ccccc2C(F)(F)F)nn1)N1CCSCC1 | -0.111%
CN1N=C(C(=O)Nc2cc(F)ccc2OCC2CCCO2)CCC1=O (stereo not given) | -8%
CSCCc1c(-c2ccccc2)ncn1CC(C)(C)N1CCOCC1 | -47.4%
CCOC(=O)N1CCN(C(=O)c2sc(-c3ccc(F)cc3)nc2C)CC1 | 10.7%
CN(C)CCN1CC[C@@H]2[C@@H]1CCN2C(=O)c1cccc(Cl)c1 | -84%
CC(CN1CCCC1)C(=O)NCC1CCN(c2cnn(C)c(=O)c2)CC1 (stereo not given) | 0.301%
O=C(Cc1noc2ccccc12)N1CCC(Nc2cccnn2)CC1 | -7.85%
O=C(CCc1cc(F)ccc1F)NS(=O)(=O)c1ccc2c(c1)OCCO2 | -18.8%

SMILES | cytotoxicity at 10 µM
c1cc(C2CC2)n2cnc(C3CN(Cc4nccs4)CCO3)c2c1 (stereo not given) | 1.49%
COCCC(=O)N1CCCC(c2nc(O)cc(-c3ccncc3)n2)C1 (stereo not given) | -24.9%
O=C1CCOC[C@]2(CN(Cc3ccccc3)C[C@H]2c2ccccc2)N1 | -14.1%
COCCn1cc2c(n1)C(CNCc1ccsc1)OCC2 (stereo not given) | 3.89%
Cc1nc2c(Nc3cccc(C#N)c3)nc(N)nc2n1C | -1.87%
CSCC(=O)N1CCOC(c2nc(C(C)(C)C)n[nH]2)C1 (stereo not given) | -9.58%
CCN(Cc1cccc(Cl)c1)Cc1nc2c(cnn2C)c(=O)[nH]1 | 1.01%
COc1cccc2c1OCC(C(=O)NC1CCN(S(C)(=O)=O)CC1)C2 (stereo not given) | -10.7%
COc1ccc([C@@H]2CN(C(=O)CCC(F)(F)F)C[C@H]2NC(C)=O)cc1 | 2.12%
O=C(NCC1COCc2c(-c3cccnc3)nnn2C1)c1cccs1 (stereo not given) | 2.93%
Cc1noc(C)c1CNCc1nn(-c2ccccc2)c2c1CCC2 | 1.83%
COc1ccc(C[C@H]2CN(C(=O)c3cscn3)CC[C@@H]2OC)cc1 | 7.71%
CCn1cnnc1CNC(=O)N1CCN(c2ccccc2O)CC1 | -1.47%
c1cc2c(cc1CN1CCCC3(CCOC3)C1)OCO2 (stereo not given) | 0.447%
Cc1nc(CN2CCc3ncnc(-c4ccc(F)cc4)c3CC2)cs1 | 4.89%
O=C(c1ccoc1)N1CCOC2(COCCN(CC3CC3)C2)C1 (stereo not given) | 7.57%
COc1ccc(C[C@H]2CN(Cc3ccoc3)CC[C@@H]2OC)cc1 | 2.51%
N#Cc1cc(N2CCC(S(N)(=O)=O)CC2)c2ccccc2n1 | -5.03%
Cc1nccc(-c2cccc(NCc3nc(C(C)C)no3)c2)n1 | 5.75%
Cc1cc2ccccc2n1CCC(=O)N1CCC[C@H]1C(N)=O | -0.338%
Cc1nn(C)c2ncnc(N3CCCC(OCc4cccnc4)C3)c12 (stereo not given) | 12.8%
CCc1ccc2occ(CC(=O)N3CCC4(CCCN(C)C4=O)C3)c2c1 (stereo not given) | -14.5%
